Measurements taken from ChEMBL document CHEMBL1155299, “Design, syntheses, and evaluation of Taspase1 inhibitors” (Bioorg Med Chem Lett, 2009).
pIC50: −log10 of the molar value. Activity calls are given as the source filed them. The calls are words filed in the database; no cut-off is given here. Peptide text beside a SMILES is read from it.

Tests used:
[1] = biological target: T1, Threonine aspartase 1 (Homo sapiens) (UniProt Q9H6P5); assay: Inhibition of recombinant Taspase 1 assessed as loss of processing and accumulation of full length p45 fragment by radiographic in vitro cleavage assay added 30 mins before translated p45MLL
T1 sequence (whole entry): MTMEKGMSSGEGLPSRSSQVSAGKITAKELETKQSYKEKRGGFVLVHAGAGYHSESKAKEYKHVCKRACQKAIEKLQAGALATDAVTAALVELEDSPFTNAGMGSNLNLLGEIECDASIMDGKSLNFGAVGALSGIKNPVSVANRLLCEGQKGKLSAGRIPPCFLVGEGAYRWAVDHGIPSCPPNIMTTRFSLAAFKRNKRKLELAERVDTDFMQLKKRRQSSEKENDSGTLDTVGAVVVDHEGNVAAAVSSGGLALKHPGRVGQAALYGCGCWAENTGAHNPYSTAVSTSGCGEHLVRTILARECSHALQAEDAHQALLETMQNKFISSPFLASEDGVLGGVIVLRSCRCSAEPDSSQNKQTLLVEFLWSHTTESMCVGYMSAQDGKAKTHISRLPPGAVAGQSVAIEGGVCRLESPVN
Procedure, shortened: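 Substrate was a p45MLL fragment (residues 2,500–2,800) with the CS1 site mutated to block cleavage there. It was made by in vitro translation as 35S-labelled protein, exposed to Taspase1, and cleavage was followed by radiography.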

[2] = biological target: T2, Threonine aspartase 1 (Homo sapiens, UniProt Q9H6P5); assay: Inhibition of recombinant Taspase 1 assessed as accumulation of emitted fluorescence by FRET assay
T2 sequence (Q9H6P5 whole entry): T1 sequence (whole entry)

[3] = biological target: T1, Threonine aspartase 1 (Homo sapiens); assay: Inhibition of recombinant Taspase 1 assessed as accumulation of emitted fluorescence at 100 uM by FRET assay

Structure (SMILES) | Activity [1] | pIC50 [2] | Activity [3]
CC[C@H](C)[C@H](NC(C)=O)C(=O)N[C@@H](CO)C(=O)N[C@@H](CCC(N)=O)C(=O)N[C@@H](CC(C)C)C(=O)N[C@@H](CC(=O)C1(C)CO1)C(=O)O (some centres undefined) (HELM PEPTIDE1{[ac].I.S.Q.L.[CC1(C(=O)C[C@H](N[*:1])C(=O)O)CO1]}$$$$V2.0) | Active |  | 
CC[C@H](C)[C@H](NC(C)=O)C(=O)N[C@@H](CO)C(=O)N[C@@H](CCC(N)=O)C(=O)N[C@@H](CC(C)C)C(=O)N[C@@H](C/C=C/C(C)=O)C(=O)O (HELM PEPTIDE1{[ac].I.S.Q.L.[CC(=O)/C=C/C[C@H](N[*:1])C(=O)O]}$$$$V2.0) | Active | 4.20 | 
CC[C@H](C)[C@H](NC(C)=O)C(=O)N[C@@H](CO)C(=O)N[C@@H](CCC(N)=O)C(=O)N[C@@H](CC(C)C)C(=O)N[C@@H](C/C=C/S(C)(=O)=O)C(=O)O (HELM PEPTIDE1{[ac].I.S.Q.L.[CS(=O)(=O)/C=C/C[C@H](N[*:1])C(=O)O]}$$$$V2.0) | Active | < 4.00 | 
CC[C@H](C)[C@H](NC(C)=O)C(=O)N[C@@H](CO)C(=O)N[C@@H](CCC(N)=O)C(=O)N[C@@H](CC(C)C)C(=O)N[C@H](/C=C/S(C)(=O)=O)CC(=O)O (HELM PEPTIDE1{[ac].I.S.Q.L.[CS(=O)(=O)/C=C/[C@H](CC(=O)O)N[*:1]]}$$$$V2.0) | Active |  | 
CCCC[C@H](NC(=O)[C@H](CC(C)C)NC(=O)[C@H](CCC(N)=O)NC(=O)[C@H](CO)NC(=O)[C@@H](NC(C)=O)[C@@H](C)CC)C(=O)O (HELM PEPTIDE1{[ac].I.S.Q.L.[Nle]}$$$$V2.0) |  |  | inactive
CC[C@H](C)[C@H](NC(C)=O)C(=O)N[C@@H](CO)C(=O)N[C@@H](CCC(N)=O)C(=O)N[C@@H](CC(C)C)C(=O)NC1CB(O)OC1=O (some centres undefined) (HELM PEPTIDE1{[ac].I.S.Q.L.[O=C1OB(O)CC1N[*:1]]}$$$$V2.0) |  |  | inactive
CCCC[C@H](NC(=O)[C@H](CC(C)C)NC(=O)[C@H](CCC(N)=O)NC(C)=O)C(=O)O (HELM PEPTIDE1{[ac].Q.L.[Nle]}$$$$V2.0) |  |  | inactive
